This is a sample that favours compounds with a hit; in the whole collection about 2.4% have one here.
Insulin prom up: MIN6 insulin promoter up-regulation. MIN6 insulin promoter-GFP reporter, high-content imaging; hits give high values. z-score at 5 µM. hit rate 0.3% among 190,000. AID 1625;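 active = z-score above 3 at 5 µM with at least 500 cells counted in the well; inconclusive = wells under 500 cells, flagged as cytotoxic or low count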
SR-BI DiI-HDL act: SR-BI HDL lipid transfer activation | hit rate 0.096% among 320,000 | CHO ldlA[mSR-BI] cells, DiI-HDL uptake fluorescence, 3 h; 100 = double the neutral-control signal | activation, % at 12.5 µM;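 active = mean replicate activation of at least 60% and every replicate at or above 60%; inconclusive = mean or all-replicate condition met, but not both; inactive = mean below 60% and not all replicates reaching 60%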
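Material – SR-BI-overexpressing, LDLR-lacking CHO cells · Medium – BSA-supplemented, HEPES-buffered Ham's F12, pH 7.4 · Doses – single concentration · Times – compound with DiI-HDL co-incubation, 3 h at 37 °C · Measured by – bottom-read fluorescence, 550/595 nm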
MIN6 prolif-1: MIN6 beta-cell proliferation induction | hit rate 0.29% among 330,000 | proliferation, % at 10 µM | MIN6 cells proliferation, ATPlite luminescence, 48 h; cells starved in 0.2% serum; 100% = growth in 10% serum | AID 2380;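 active = compounds whose signal lies at least 3.5 SD above the mean of all wells on their plate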
HTR2A ag: mouse HTR2A agonism via beta-arrestin recruitment; P35363; AID 624169; hit rate 0.66% among 360,000; activation, % at 7.6 µM; CHO-K1 mHTR2A beta-arrestin complementation, luminescence; percent of 30 µM serotonin response;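 active = activation above a run cutoff, the mean activation of all tested compounds plus 3 SD, cut at about 14% in these data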
Target sequence (P35363 whole entry, looked up): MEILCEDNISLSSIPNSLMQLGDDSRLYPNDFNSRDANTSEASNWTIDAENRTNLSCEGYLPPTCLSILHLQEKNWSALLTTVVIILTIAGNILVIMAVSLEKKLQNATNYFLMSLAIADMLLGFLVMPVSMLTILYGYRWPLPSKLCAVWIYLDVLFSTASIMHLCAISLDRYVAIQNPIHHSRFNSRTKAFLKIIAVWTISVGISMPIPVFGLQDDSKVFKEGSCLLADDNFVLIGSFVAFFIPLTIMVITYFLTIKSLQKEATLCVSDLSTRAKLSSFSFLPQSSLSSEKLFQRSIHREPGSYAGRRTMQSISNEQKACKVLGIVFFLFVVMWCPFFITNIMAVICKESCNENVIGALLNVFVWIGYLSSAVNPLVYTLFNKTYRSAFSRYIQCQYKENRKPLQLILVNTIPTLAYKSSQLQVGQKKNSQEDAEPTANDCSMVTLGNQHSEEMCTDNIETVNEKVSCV
Calb FLC: C. albicans growth modulation with fluconazole; C. albicans CaCi-2 + fluconazole, Alamar Blue growth, 48 h; growth inhibition, % (no concentration beside the values); hit rate 0.57% among 300,000;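 active = growth inhibition above about 58% in most replicates, limit read from the data, passing the limit was not always enough; inconclusive = exactly half the replicates above a set limit; inactive = most replicates below a set limit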;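 note: all wells also contain fluconazole at 8 µg/ml as a sub-toxic cotreatment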
SR-BI DiI inh: mouse SR-BI HDL lipid transfer inhibition; ldlA[mSR-BI] CHO cells, DiI-HDL uptake fluorescence, 3 h; inhibition, % at 12.5 µM; hit rate 0.96% among 320,000;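 active = mean replicate inhibition of at least 70% and a set share of replicates each scoring 70 or more; inconclusive = meets just one of the two criteria; inactive = fails both criteria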
MIN6 prolif-2: MIN6 beta-cell replication induction, confirmed; AID 463095; 920 tested, under 10 active; shares compounds with MIN6 prolif-1; proliferation increase, % at 50 µM; MIN6 beta-cell proliferation, ATPlite luminescence, 48 h; cells kept in 0.2% serum; scaled between 0.2% and 10% serum;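 active = proliferation increase above 40% at any of the four tested concentrations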
Numbers stand for hits.

Results for COc1cc(C(=O)Nc2nc3ccccc3s2)ccc1OCc1c(C)noc1C ?
Insulin prom up: inactive; SR-BI DiI-HDL act: inactive; MIN6 prolif-1: inactive; HTR2A ag: inactive; Calb FLC: inactive; SR-BI DiI inh: inactive

What do the screens show for `COCCCNc1nc(N)c([N+](=O)[O-])c(Nc2ccccc2OC)n1`?
Insulin prom up: inactive; SR-BI DiI-HDL act: inactive; MIN6 prolif-1: 7.2; HTR2A ag: inactive; Calb FLC: inactive; SR-BI DiI inh: inactive; MIN6 prolif-2: inactive

What do the screens show for `Cc1ccc(Nc2nc(NCC3CCCO3)nc(N)c2[N+](=O)[O-])cc1C` (stereo not given)?
Insulin prom up: inactive; SR-BI DiI-HDL act: inactive; MIN6 prolif-1: 0.0; HTR2A ag: inactive; Calb FLC: inactive; SR-BI DiI inh: inactive; MIN6 prolif-2: inactive

How did Cc1ccc2nc(-c3ccccc3)cc(C(=O)Nc3cccnc3)c2c1 do in these assays?
SR-BI DiI-HDL act: inactive; MIN6 prolif-1: inactive; HTR2A ag: inactive; SR-BI DiI inh: inactive

How did COC(=O)c1ccc(NC(=O)c2cc(-c3ccccn3)nc3ccccc23)cc1 do in these assays?
Insulin prom up: inactive; SR-BI DiI-HDL act: inactive; MIN6 prolif-1: 7.5; HTR2A ag: inactive; Calb FLC: inactive; SR-BI DiI inh: inactive; MIN6 prolif-2: inactive

What do the screens show for `COCCCNc1nc2c(-c3ccc(C)cc3)nnn2c2ccccc12`?
SR-BI DiI-HDL act: inactive; MIN6 prolif-1: inactive; HTR2A ag: inactive; Calb FLC: inactive; SR-BI DiI inh: inactive

What do the screens show for `Cc1ccc(CN2CCC(C)(Oc3ccc(Cl)cc3)C2)cc1` (stereo not given)?
HTR2A ag: inactive

What do the screens show for `C=CCNc1nc(-c2ccccc2)c(C(=O)OCC)cc1C#N`?
Insulin prom up: inactive; SR-BI DiI-HDL act: inactive; MIN6 prolif-1: 5.3; HTR2A ag: inactive; Calb FLC: inactive; SR-BI DiI inh: inactive; MIN6 prolif-2: inactive

Results for Cc1ccsc1C(C(=O)NC(C)(C)C)N(Cc1ccco1)C(=O)c1csnn1 (stereo not given) ?
MIN6 prolif-1: 10; HTR2A ag: inactive; Calb FLC: inactive; MIN6 prolif-2: inactive

What do the screens show for `Cc1ccc(CSc2nnc(-c3ccccn3)n2C)cc1`?
Insulin prom up: inactive; SR-BI DiI-HDL act: inactive; MIN6 prolif-1: 7.1; HTR2A ag: inactive; Calb FLC: inactive; SR-BI DiI inh: inactive; MIN6 prolif-2: inactive

Results for CCCc1nc(Cl)c(C#N)c2c1CCCC2 ?
Insulin prom up: inactive; SR-BI DiI-HDL act: inactive; MIN6 prolif-1: 9.0; HTR2A ag: inactive; Calb FLC: inactive; SR-BI DiI inh: inactive; MIN6 prolif-2: inactive

How did CC(=O)Nc1nc2ccc(-c3nc4ccccc4o3)cc2s1 do in these assays?
SR-BI DiI-HDL act: inactive; MIN6 prolif-1: inactive; HTR2A ag: inactive; Calb FLC: inactive; SR-BI DiI inh: inactive

How did CCOC(=O)c1c(S(=O)(=O)NCC(=O)Nc2ccc(OC)cc2)c(C)n(C)c1C do in these assays?
SR-BI DiI-HDL act: inactive; MIN6 prolif-1: 13; HTR2A ag: inactive; Calb FLC: inactive; SR-BI DiI inh: inactive; MIN6 prolif-2: inactive

What do the screens show for `Nc1ncnc2c1ncn2[C@H]1C[C@H](O)[C@@H](COP(=O)(O)O)O1`?
SR-BI DiI-HDL act: inactive; MIN6 prolif-1: 13; HTR2A ag: inactive; Calb FLC: inactive; SR-BI DiI inh: inactive; MIN6 prolif-2: inactive

Results for CCC(C)NC(=O)CC(C)C (stereo not given) ?
Insulin prom up: inactive; SR-BI DiI-HDL act: inactive; MIN6 prolif-1: inactive; HTR2A ag: inactive; Calb FLC: inactive; SR-BI DiI inh: inactive

What do the screens show for `COc1ccc(NC(=S)N(Cc2ccc(C(=O)O)cc2)Cc2ccc(OC)c(OC)c2)cc1`?
Insulin prom up: inactive; SR-BI DiI-HDL act: inactive; MIN6 prolif-1: 9.2; HTR2A ag: inactive; Calb FLC: inactive; SR-BI DiI inh: inactive; MIN6 prolif-2: inactive

Results for OCCC1CN(Cc2ccccc2O)CCN1CCc1ccccc1 (stereo not given) ?
Insulin prom up: inactive; SR-BI DiI-HDL act: inactive; MIN6 prolif-1: 7.9; HTR2A ag: inactive; Calb FLC: inactive; SR-BI DiI inh: inactive; MIN6 prolif-2: inactive

Results for Cc1c(C(=O)N/N=C/c2ccncc2)nnn1-c1nonc1N ?
SR-BI DiI-HDL act: inactive; MIN6 prolif-1: inactive; HTR2A ag: inactive; SR-BI DiI inh: inactive

What do the screens show for `CCN(CC)S(=O)(=O)c1cc(OC)c(Cl)cc1OC`?
Insulin prom up: inactive; SR-BI DiI-HDL act: inactive; MIN6 prolif-1: 7.8; HTR2A ag: inactive; Calb FLC: inactive; SR-BI DiI inh: inactive; MIN6 prolif-2: inactive

How did COc1ccc([N+](=O)[O-])cc1NC(=O)Cc1ccc(Cl)cc1 do in these assays?
SR-BI DiI-HDL act: inactive; HTR2A ag: inactive; Calb FLC: inactive; SR-BI DiI inh: inactive

What do the screens show for `Cc1nc(N)c(C#N)c(-c2ccccc2)c1C`?
Insulin prom up: inactive; SR-BI DiI-HDL act: inactive; MIN6 prolif-1: 5.9; HTR2A ag: inactive; Calb FLC: inactive; SR-BI DiI inh: inactive; MIN6 prolif-2: inactive

What do the screens show for `O=C(NC(NC(=S)Nc1ccc(Cl)cc1Cl)C(Cl)(Cl)Cl)c1cccc([N+](=O)[O-])c1` (stereo not given)?
Insulin prom up: inactive; SR-BI DiI-HDL act: inactive; MIN6 prolif-1: inactive; HTR2A ag: inactive; Calb FLC: inactive; SR-BI DiI inh: inactive

Results for Cc1cc(NC(=O)c2c(-c3c(Cl)cccc3Cl)noc2C)n(C)n1 ?
Insulin prom up: inactive; SR-BI DiI-HDL act: inactive; MIN6 prolif-1: 6.8; HTR2A ag: inactive; Calb FLC: inactive; SR-BI DiI inh: inactive; MIN6 prolif-2: inactive

How did CC(=O)Oc1ccc(C(=O)Nc2cccc(NC(=O)c3ccco3)c2)cc1 do in these assays?
SR-BI DiI-HDL act: inactive; MIN6 prolif-1: inactive; HTR2A ag: inactive; Calb FLC: inactive; SR-BI DiI inh: inactive

Results for CCOc1cc(NC(=O)c2ccco2)c(OCC)cc1NC(=O)c1cc(OC)c(OC)c(OC)c1 ?
Insulin prom up: inactive; SR-BI DiI-HDL act: inactive; MIN6 prolif-1: inactive; HTR2A ag: inactive; Calb FLC: inactive; SR-BI DiI inh: inactive

Results for CCOc1ccc(S(=O)(=O)NCCc2ccccn2)cc1 ?
SR-BI DiI-HDL act: inactive; MIN6 prolif-1: inactive; HTR2A ag: inactive; SR-BI DiI inh: inactive

How did O=C(NCc1c(Cl)cccc1Cl)c1[nH]c(C(F)(F)F)nc1-c1ccccc1 do in these assays?
HTR2A ag: inactive

How did O=C(Nc1cccc2ccccc12)c1ccc2sc([C@@H]3O[C@H](CO)[C@H](O)[C@H](O)[C@H]3O)nc2c1 do in these assays?
HTR2A ag: inactive

Results for COc1ccccc1NC(=S)NCCc1c[nH]c2ccccc12 ?
Insulin prom up: inactive; SR-BI DiI-HDL act: inactive; MIN6 prolif-1: inactive; HTR2A ag: inactive; Calb FLC: inactive; SR-BI DiI inh: inactive

How did CC(C)(C)S(=O)(=O)N1C[C@H]2CC/C=C\C/C=C\2[C@@H]1CCO do in these assays?
HTR2A ag: inactive

Results for c1ccc(N2CC3COc4ccccc4C3=N2)cc1 (stereo not given) ?
SR-BI DiI-HDL act: inactive; HTR2A ag: inactive; SR-BI DiI inh: inactive

From PubChem
